Bioassay records as filed in PubChem.
Hits are enriched below; roughly 1.7% of the tested compounds scored in any of these assays.
Rpn11 inh = blocks the human proteasome subunit Rpn11; O00487; human 26S proteasome, Ub4-pepOG fluorescence polarization; 20S core pre-blocked with epoxomicin; inhibition, % at 20 µM; actives 0.59% (n = 360,000);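 active means inhibition at 20 µM, scaled to each plate's controls, above about 33%, limit read from the data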
Target sequence (O00487 whole entry, looked up): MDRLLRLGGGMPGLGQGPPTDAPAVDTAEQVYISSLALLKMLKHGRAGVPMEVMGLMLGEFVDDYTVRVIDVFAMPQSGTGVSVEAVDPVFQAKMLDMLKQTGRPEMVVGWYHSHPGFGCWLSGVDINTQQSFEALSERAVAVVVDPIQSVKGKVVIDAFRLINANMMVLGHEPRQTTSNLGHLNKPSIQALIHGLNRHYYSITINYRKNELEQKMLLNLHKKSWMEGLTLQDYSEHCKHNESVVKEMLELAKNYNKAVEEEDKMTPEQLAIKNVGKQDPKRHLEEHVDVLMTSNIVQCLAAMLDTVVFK
CSN deneddyl inh = inhibitors of human CSN-mediated cullin deneddylation. Q92905. Purified CSN, SCF-Nedd8-OG deneddylation, fluorescence polarization. inhibition, % at 12.5 µM. actives 0.38% (n = 360,000);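 active means pattern-corrected inhibition above about 35%, with an unprinted fluorescence ratio check between 0.5 and 1.5, limit read from the data, passing the limit was not always enough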;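 further: 0% = enzyme with substrate and 100% = substrate without enzyme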
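Detection – fluorescence polarization · System – HEK293T-derived human Csn5 enzyme · Controls – substrate-only high control, full reaction low control · Timing – 90 min, room temperature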
IDE cell inh = cellular human IDE inhibition; P14735; HEK cells, FAbetaB cleavage, fluorescence polarization; inhibition, % at 5.59 µM; actives 0.41% (n = 320,000); AID 434962;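 active means percent inhibition above the average of all tested compounds plus 3 SD, set per screening campaign, cut at about 16% in these data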;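 further: IDE supplied by intact live HEK cells; FP after avidin binding of uncleaved biotin substrate so inhibition keeps polarization high; 0% = DMSO wells and 100% = 60 µM reference IDE inhibitor Ii1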
HNF4A DNA FP = change in binding of human HNF4 alpha to DNA. P41235. HNF4a-FITC DNA binding, fluorescence polarization, 1 h. activity change, % at 10 µM. actives 0.3% (n = 360,000). AID 1224865; in the data active means activity change above about 30%, passing the limit was not always enough
TPT1 inhibitor = C. albicans TPT1 enzyme inhibition. recombinant caTPT1, FP RNA substrate dephosphorylation. inhibition, % at 5 µM. actives 0.81% (n = 300,000). AID 1962;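 active means inhibition above the mean of all tested compounds plus 3 SD, set per screening campaign, cut at about 24% in these data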;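 further: plate controls were DMSO alone for no effect and ferristatin control at 100 nM for full effect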
IDE act = activators of human insulin-degrading enzyme in cells; P14735; HEK cells, FAbeta-B cleavage, fluorescence polarization; 0% vehicle, 100% cell-free pure enzyme wells; activation, % at 5.96 µM; actives 0.073% (n = 340,000);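 active means activation above the mean of all tested compounds plus 3 SD, set per screening campaign, cut at about 17% in these data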
TPT1 inh confirm = TPT1 (C. albicans) inhibition, confirmation; recombinant caTPT1, fluorescence polarization, RNase T1 coupled; inhibition, % at 5 µM; actives 74% (n = 2,400); shares compounds with TPT1 inhibitor;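 active means inhibition above the primary screen limit, the mean inhibition of all tested compounds plus 3 SD, cut at about 25% in these data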
RNase T1 counter = blocks Aspergillus oryzae RNase T1, a TPT1 counter-screen. shares compounds with TPT1 inhibitor. RNase T1 cleavage, fluorescence polarization, 1536-well. inhibition, % at 5 µM. actives 83% (n = 2,400). AID 2153;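 active means inhibition above the solvent-only control well mean plus 3 SD, limit set per screening run, cut at about 23% in these data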;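 further: plate controls were DMSO wells with enzyme for no effect and wells without RNase T1 for full effect; inhibitors block cleavage so intact labeled substrate keeps polarization high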
Target sequence (P00651 whole entry, looked up): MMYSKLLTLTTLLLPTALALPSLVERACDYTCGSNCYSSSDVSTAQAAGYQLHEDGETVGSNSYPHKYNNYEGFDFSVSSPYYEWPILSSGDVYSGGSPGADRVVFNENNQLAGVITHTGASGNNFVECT
IDE inh confirm = confirmation of human insulin-degrading enzyme inhibitors in cells; shares compounds with IDE cell inh; HEK cells, FAbetaB cleavage, fluorescence polarization; inhibition, % at 5.59 µM; actives 51% (n = 1,200); AID 435028;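 active means mean inhibition across triplicate wells above the cutoff set by the earlier primary insulin-degrading enzyme screen, cut at about 16% in these data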;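 further: 0% = DMSO wells and 100% = 60 µM reference IDE inhibitor Ii1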
HEK cytotox = counter-screen for IDE inhibitors: cytotoxicity in HEK cells; HEK293 cytotoxicity, ATP luminescence; inhibition, % at 5.59 µM; actives 28% (n = 1,200); shares compounds with IDE cell inh; AID 449730; in the data active means inhibition above about 22%;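 further: 0% = vehicle wells and 100% = reference cytotoxic drug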
Rpn11 confirm = Rpn11 inhibition confirmation, single concentration. shares compounds with Rpn11 inh. actives 29% (n = 1,900). AID 602318. inhibition, % at 20 µM. purified human 26S proteasome, Ub4-pepOG fluorescence polarization; proteasome pretreated with epoxomicin
MMP-2 counter-1 = blocks human MMP-2, flagging nonselective RPN11 hits; recombinant MMP-2, FRET peptide cleavage fluorescence; shares compounds with Rpn11 inh; actives 4% (n = 1,900); inhibition, % at 20 µM;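 further: human MMP-2 activated beforehand with APMA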
Thrombin FP = counter-screen for RPN11 inhibitors: inhibition of bovine thrombin; shares compounds with Rpn11 inh; bovine thrombin cleavage of Ub4-pepOG, fluorescence polarization; inhibition, % at 20 µM; actives 13% (n = 1,900); AID 602333;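 active means mean inhibition at least 40% at 20 µM, or signal 3 deviations below plate average, so some actives read negative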;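 further: plate controls were thrombin with DMSO for no effect and buffer wells lacking thrombin for full effect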
CSN deneddyl val = validation of inhibitors of human CSN-mediated cullin deneddylation; shares compounds with CSN deneddyl inh; Csn5 deneddylation of SCF-Nedd8OG, fluorescence polarization, 90 min; inhibition, % at 16.6 µM; actives 62% (n = 540); in the data active means inhibition above about 50%;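 further: 0% = DMSO with enzyme and 100% = no enzyme wells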
MMP-2 counter-2 = blocks human MMP-2 in a CSN deneddylation counter-screen; inhibition, % at 16.6 µM; recombinant MMP-2, FRET substrate fluorescence, 60 min; shares compounds with CSN deneddyl inh; AID 720655; actives 33% (n = 540);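 active means corrected plate-normalized z-score of 5 or more, or -5 or less, or inhibition of 15% or more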;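 further: plate controls were DMSO wells with enzyme for no effect and buffer wells lacking MMP-2 for full effect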
Thrombin cntr = thrombin (bovine) inhibition, counter-screen for CSN hits. shares compounds with CSN deneddyl inh. bovine thrombin cleavage of Ub4-pepOG, fluorescence polarization. inhibition, % at 16.6 µM. actives 49% (n = 540). AID 720656;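 active means inhibition at or above a set limit, with a fluorescence interference ratio between 0.5 and a set maximum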
* = called active by the depositor; . = no result given; + = active, no number. Unless noted, no stated cut-off is given here; in the data, active means inhibition above about 40%; inactive means the rest.

SMILES	Rpn11 inh	CSN deneddyl inh	IDE cell inh	HNF4A DNA FP	TPT1 inhibitor	IDE act	TPT1 inh confirm	RNase T1 counter	CSN deneddyl val	MMP-2 counter-2	Thrombin cntr	others
Cc1ccc(S(=O)(=O)NC(=O)NC2=NC(C)(C)N(c3ccc(Cl)c(Cl)c3)C(N)=N2)cc1	4	1	.	2	.	.	.	.	.	.	.
Cc1ccc2nc(/C(C#N)=C\c3ccc([N+](=O)[O-])o3)[nH]c2c1	48*	52*	11	103	55*	-5	47*	59*	30	18*	44*	Rpn11 confirm=12;MMP-2 counter-1=-18;Thrombin FP=19
CC1(C)CC(=O)C(C=Nc2ccc(N)cc2)=C(O)C1	6	-7	0	1	-4	2	.	.	.	.	.
CCCCn1c(O)c(/C=C/C=C/C=Nc2ccccc2)sc1=S	81*	24	-7	51*	44*	-4	20	28*	.	.	.	Rpn11 confirm=35;MMP-2 counter-1=19;Thrombin FP=37
CN1/C(=C/C=C(/C#N)C(N)=O)C(C)(C)c2ccccc21	43*	18	3	36*	87*	-3	68*	82*	.	.	.	Rpn11 confirm=35;MMP-2 counter-1=-35;Thrombin FP=27
COc1cc(/C=C2\SC(=S)N(NC(=O)c3cccnc3)C2=O)ccc1O	.	39*	114*	52*	25*	-130	34*	42*	65*	9	35*	IDE inh confirm=159*;HEK cytotox=9
COCCNC(=O)c1cc(-c2ccccc2)nn1CC1CC(c2cccnc2)=NO1 (stereo not given)	-12	1	1	-2	0	1	.	.	.	.	.
Cc1cccn2c(=O)c(/C=C3\SC(=S)NC3=O)c(NCCCN3CCOCC3)nc12	.	85*	14	109*	121*	-9	122*	120*	81*	-18	47*
CN1C(=O)c2ccc(C(=O)Nc3ccccc3O)cc2C1=O	-5	3	7	-1	0	0	.	.	.	.	.
CCN(CC)S(=O)(=O)c1cccc(C(=O)N/N=C(\C)c2ccc(O)cc2O)c1	.	37*	-10	27	89*	0	140*	129*	92*	-27*	79*
CCOC(=O)CSc1nnc(-c2ccc(OC)cc2)n1CC	5	-5	0	1	-4	4	.	.	.	.	.
C[C@H](CO)N1C[C@H](C)[C@H](CN(C)Cc2ccncc2)Oc2ccc(NC(=O)Nc3ccc(C(F)(F)F)cc3)cc2CC1=O	-8	3	3	1	.	-2	.	.	.	.	.
COc1cc(/C=C2\SC(=S)N(C(Cc3ccccc3)C(=O)O)C2=O)ccc1O (stereo not given)	103*	36*	46*	35*	33*	-58	37*	49*	56*	6	68*	IDE inh confirm=109*;HEK cytotox=6;Rpn11 confirm=62*;MMP-2 counter-1=-17;Thrombin FP=79*
C=CCN1C=CC(=CC=C(C#N)C#N)C=C1	.	91*	23*	119	137*	-29	158*	155*	98*	8	79*	IDE inh confirm=41*;HEK cytotox=5
CCOC(=O)C1=C(C)NC(=S)NC1C (stereo not given)	0	3	-1	-3	0	-2	.	.	.	.	.
O=[N+]([O-])c1ccc(N/N=C/c2c[nH]c3ccccc23)cc1	115*	57*	4	78*	125*	3	106*	109*	56*	-3	57*	Rpn11 confirm=84*;MMP-2 counter-1=-16;Thrombin FP=59*
Cc1ccc(/C=C/c2ccc(N(C)C)cc2)[n+](C)c1	.	47*	18*	89*	36*	-10	46*	56*	40*	-92*	68*	IDE inh confirm=25*;HEK cytotox=91*
Cc1nnsc1C(=O)N1CCCC(Nc2ccc(F)c(F)c2)C1 (stereo not given)	3	-3	4	-1	1	9	.	.	.	.	.
CCn1c(=O)c2sccc2n(Cc2ccccc2)c1=O	1	0	11	-2	-4	-9	.	.	.	.	.
Nc1c(C(=O)c2ccccc2)sc2nsc(SCCN3CCOCC3)c12	.	13	29*	34	58*	.	63*	72*	.	.	.	IDE inh confirm=61*;HEK cytotox=58*
CC(c1nc2ccccc2[nH]1)n1c(=O)c(-c2ccco2)nc2ccccc21 (stereo not given)	.	20	.	23	.	.	.	.	.	.	.
CC1=CN2C(=N)/C(=C/c3ccc([N+](=O)[O-])o3)C(=O)N=C2S1	.	102*	9	66*	77*	-18	118*	118*	52*	10	92*
Cc1ccc(S(=O)(=O)N2CCC(C(=O)OCc3ccc([N+](=O)[O-])cc3)CC2)cc1	2	-24	1	0	-1	-1	.	.	.	.	.
COc1cc(/C=C2/C(=O)N(c3cccc(Br)c3)N=C2C)cc(OC)c1O	78*	30	1	6	70*	-31	86*	91*	.	.	.	Rpn11 confirm=80*;MMP-2 counter-1=8;Thrombin FP=60*
O=C(CN(C(=O)CCC(=O)Nc1ccccn1)c1ccc(F)cc1)NCc1ccc(F)cc1	3	5	-3	-3	2	0	.	.	.	.	.
Cc1ccc2nc(/C(C#N)=C/c3ccc(-c4ccccc4C(=O)O)o3)[nH]c2c1	.	76*	85*	97*	133*	-74	139*	132*	63*	-32*	68	IDE inh confirm=115*;HEK cytotox=13
CCOC(=O)CCCCCC(=O)Nc1ccc2c(c1)C(=O)N([C@H](C)CO)C[C@@H](C)[C@@H](CN(C)C(=O)CCC(F)(F)F)OCCCC[C@H](C)O2	-1	-4	.	0	.	.	.	.	.	.	.
